Jurkat NFkB inh: inhibitors of induced NF-kB luciferase reporter, primary screen, TCR NF-kB activation inhibitor project, cell-based, luminescence, uHTS; Jurkat, PMA/ionomycin-induced NF-kB luciferase reporter; inhibition, % at 4 µM; 330,000 compounds, 0.53% hits; AID 435003, 2010; in the data active = inhibition above about 50%
CRFBP-R2 block: antagonists of CRF-BP/CRF-R2 complex, primary screen, cell-based, HEK293, calcium dye fluorescence, uHTS | CRF-induced calcium fluorescence | 350,000 compounds, 0.59% hits | inhibition, % at 11.8 µM | AID 588475, 2011;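 active = inhibition of the ligand-induced calcium signal above about 50% at the single tested concentration, limit read from the data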
697 NFkB inh: inhibitors of PMA/ionomycin-induced NF-kB reporter, 697 cells, primary screen, B-cell NF-kB inhibitor project, cell-based, luminescence, uHTS; 697 B-cell NF-kB luciferase reporter, 16 h; inhibition, % at 4 µM; 330,000 compounds, 0.33% hits; in the data active = inhibition above about 35%
UPR CHOP act: activators of apoptotic CHOP UPR arm, primary screen, cell-based, CHO-CHOP luciferase reporter, luminescence, uHTS; activation, % at 10 µM; UPR activation; percent of tunicamycin response over DMSO baseline; 330,000 compounds, 0.34% hits;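 active = at 10 µM dose, activation of 40% or more, normalized to positive control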
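System: CHO-CHOP luciferase reporter cell line; amount: 500 cells/well; buffer or medium: F12 medium containing 10% fetal bovine serum; incubation: 6 h compound exposure at 37 °C after overnight seeding; measured by: luciferase luminescence after 10 min with Steady-Glo reagent; evaluation: % reporter activation, DMSO baseline versus tunicamycin full activation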
XBP1 UPR activ: activators of adaptive XBP1 UPR arm, primary screen, cell-based, CHO-XBP1 luciferase reporter, luminescence, uHTS. IRE1-XBP1 UPR activation; percent of tunicamycin response, DMSO as zero. activation, % at 20 µM. 330,000 compounds, 0.33% hits. AID 463104, 2010;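 active = versus positive control, 20 µM dose yields 30% or more activation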
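Material: CHO-XBP1 cells stably carrying IRE1-XBP1-driven luciferase reporter | Medium: F12 with 10% serum | Compound dosing: 20 µM single concentration, DMSO 1% | Incubation: Overnight seeding at 37 °C, 6 h compound treatment at 37 °C | Detection: Steady-Glo luminescence read | Read-out basis: % activation of reporter signal versus tunicamycin and DMSO controls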
Jurkat NFkB conf: PMA/ionomycin-induced NF-kB reporter inhibitors, Jurkat retest, confirmation, T-cell NF-kB inhibitor project, cell-based, luminescence, single concentration; 2,700 compounds, 27% hits; inhibition, % at 4 µM; Jurkat NF-kB luciferase, 16 h; shares compounds with Jurkat NFkB inh;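 active = inhibition reaching about 45% at 4 µM in either replicate, limit read from the data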
Numbers stand for hits; – = inactive; · = no result shown. Compounds with a hit are over-represented: about 1.8% of the library has one in this group of screens.

SMILES | Jurkat NFkB inh | CRFBP-R2 block | 697 NFkB inh | UPR CHOP act | XBP1 UPR activ | Jurkat NFkB conf
COc1sc(SC)cc1/C=N/NC(=O)c1ccncc1 | – | – | – | – | – | ·
O=C(COc1ccc(Cl)cc1Cl)Nc1ccccc1F | – | 125 | – | – | – | ·
Cc1ccc(S(=O)(=O)Nc2ccccc2-c2nc3ccccc3[nH]c2=O)cc1 | – | – | – | – | – | ·
COc1ccc2c(c1)N(C)/C(=C/c1cccc[n+]1C)S2 | 61 | – | – | – | – | –
COc1cc(CC(=O)OCC(=O)c2ccc3c(c2)OCCO3)cc(OC)c1OC | 61 | – | – | – | – | –
COc1ccc(C(=O)OCCN2C(=O)c3ccccc3C2=O)cc1OC | · | – | · | · | · | ·
COc1ccccc1Oc1ccc(-c2cnc3ccccc3n2)cc1[N+](=O)[O-] | 59.5 | – | – | – | – | –
COC(=O)c1cc(Cl)nc2ccccc12 | – | – | – | – | – | ·
COC(=O)c1c(-c2cccnc2)csc1NC(=O)c1cc(C)on1 | – | – | – | – | – | –
Cc1c(C(=O)NCc2cccnc2)oc2ccccc12 | – | 62 | – | – | – | ·
COc1nc(-c2ccccc2)cc(-c2ccc3c(c2)OCO3)c1C#N | 57 | – | – | – | – | –
CC1(C(=O)OCC(=O)Nc2ccc(S(=O)(=O)N3CCOCC3)cc2)CC1(Cl)Cl (centres undefined) | – | – | – | – | – | ·
Cc1c(C(=O)OCc2ccccc2)[nH]c2c1C(=O)CC(c1ccco1)C2 (centres undefined) | 63 | – | – | – | – | –
COc1ccc(C(=O)COC(=O)c2cccnc2SC)cc1 | – | 78 | – | – | – | ·
O=C(CSCC(=O)Nc1ccccc1)N/N=C/c1c(O)ccc2ccccc12 | 63 | – | – | – | – | –
N#Cc1c(-c2ccc3c(c2)OCO3)cc[nH]c1=O | – | – | – | – | – | ·
Cc1c(C(=O)OC2CCC(C)CC2)[nH]c2c1C(=O)CCC2 (centres undefined) | – | – | – | – | – | –
CN(CC(=O)NCc1ccc(F)cc1)S(=O)(=O)c1ccc(Br)s1 | – | 72 | – | – | – | ·
Cc1ccccc1NC(=O)COC(=O)CCc1c[nH]c2ccccc12 | – | – | – | – | – | ·
CCN(CC)S(=O)(=O)c1ccc(C)c(NC(=O)CNc2cccc(S(=O)(=O)N3CCCC3)c2)c1 | – | – | – | – | – | ·
CC(NC(=O)c1ccccc1Cl)C(=O)O (centres undefined) | – | – | – | – | – | ·
COc1cccc(C2=CC(=O)CC(C)(C)C2)n1 | – | – | – | – | – | ·
O=C(CSc1nnc(-c2ccccc2Br)o1)N1CCOCC1 | – | – | – | – | – | ·
CCOc1cccc(/C=N/Nc2ccc(S(=O)(=O)N(CC)CC)cn2)c1O | 60.3 | – | – | – | – | –
Cc1ccc(N/C(N)=N/c2nc(CSc3nnc(C)s3)cc(=O)[nH]2)c(C)c1 | 72 | – | – | – | – | 52
SMILES | Jurkat NFkB inh | CRFBP-R2 block | 697 NFkB inh | UPR CHOP act | XBP1 UPR activ | Jurkat NFkB conf
CCN(Cc1ccccc1)C(c1ccc(C(F)(F)F)cc1)c1nnnn1C(C)(C)C (centres undefined) | – | – | – | – | – | ·
COc1ccc(NS(=O)(=O)c2cc(-c3cnc(C4CC4)o3)ccc2C)cc1 | 59 | – | – | – | – | 49
CCOC(=O)/C=C/S(=O)(=O)c1ccc(NC(C)=O)cc1 | 53 | – | – | – | – | –
Cc1nn(-c2ccccc2)c(N)c1-c1ccccc1 | – | – | – | – | – | ·
Cc1nn(-c2nc3ccccc3s2)c(N)c1-c1ccccc1 | – | – | – | – | – | –
COCCN1CCC(CNCc2cn[nH]c2-c2ccc(C)c(C)c2)C1 (centres undefined) | – | – | – | – | – | ·
CCOc1ccccc1C(=O)NCC(=O)NCCCSc1ccccc1 | – | – | – | – | – | ·
O=C(N/N=C\c1c(O)ccc2ccccc12)c1cncc(Br)c1 | 52 | – | – | – | – | 79
O=C(NCCc1ccco1)C(=O)NCC1CCCN1S(=O)(=O)c1ccccc1 (centres undefined) | – | – | – | – | – | ·
COc1cccc(-c2nnn(CC(=O)N3CCC(C)CC3)n2)c1 | – | – | – | – | – | ·
CCn1c2ccccc2c2cc(NC(=O)CNCc3ccccc3OC)ccc21 | 53 | – | – | – | – | –
CC(C)N=c1cc2n(-c3ccc(Cl)cc3)c3ccccc3nc-2cc1Nc1ccc(Cl)cc1 | 73 | – | – | – | – | –
COc1ccc(N2CCN(CC(=O)c3c[nH]c4ccccc34)CC2)cc1 | – | – | – | – | – | ·
CCCC[C@@H](CN[C@H](C)CNC)NCC1CCC(C(C)(C)C)CC1 (some centres undefined) | 53 | – | – | – | – | –
C/C(=N\NC(=O)c1cc(C)nc2ccccc12)c1ccccn1 | 95 | – | – | 85 | – | 45
CCn1c2ccccc2c2cc(NC(=O)COc3ccccc3OC)ccc21 | – | – | – | – | – | ·
FC(F)(F)C(F)(F)C(F)(F)c1nc2nc(Cl)c(Cl)nc2[nH]1 | · | – | · | · | · | ·
COc1ccc(S(=O)(=O)NCc2ccccn2)cc1NC(=O)c1ccccc1C | 55 | – | – | – | – | –
Nc1ccc(-c2cnc(N)c(C(=O)c3cccnc3)n2)cn1 | · | – | · | · | · | ·
CCCCc1nc(NCCO)c(C#N)c2c1CCCC2 | – | – | – | – | – | ·
COC(CNC(=O)C1CC(=O)N(CCc2ccc(C)cc2)C1)OC (centres undefined) | – | – | – | – | – | ·
Cc1cc(C(=O)Nc2ccccc2Cl)n(-c2ccccc2)n1 | – | – | – | – | – | ·
COc1ccc(CNC(=O)CN(C)S(=O)(=O)c2ccc(Br)s2)cc1 | – | – | – | – | – | ·
Cc1cccc(-c2noc(-c3ccc4c(c3)OCO4)n2)c1 | – | – | – | – | – | –
Cc1cccc(N2CCN(C(=O)c3c(-c4ccccc4Cl)noc3C)CC2)c1C | 67.0 | · | – | – | – | 51.0
CCCn1ncc(CN2CCC(n3nccc3NC(=O)c3ccccc3Cl)CC2)c1C | – | – | – | – | – | ·
COc1ccc(NS(=O)(=O)c2cc(NC(=O)c3ccc(=O)[nH]c3)ccc2N2CCCC2)cc1 | 63 | – | – | – | – | –
CCC(C)(C)c1ccc(OCCCC[n+]2cccc(C)c2C)c(C(C)(C)CC)c1 | 94 | – | – | – | – | 75

Bioassay records deposited in PubChem BioAssay by Sanford-Burnham Center for Chemical Genomics.
